Paper PMC9290503 (British Journal of Clinical Pharmacology, 2021)

Tests used:
[1] = tested on: human LSD1; conditions: targets the catalytic FAD in the LSD1 active site; no reference given; cited from earlier work
[2] = Study 1001 single-dose urine pharmacokinetics; format: in vivo, human; conditions: for Aet, mean (CV%) / CLR, mean (CV%) / fe,t, mean (CV%): urine, Study 1001
[3] = Safety and tolerability, Study 1001; format: in vivo, human
Procedure, shortened: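 Double-blind, placebo-controlled single oral doses (5–60 mg) in healthy adults aged 18–55, given after at least 10 h fasting, with sentinel dosing in the first cohort. Monitored AEs, physical and neurological exams, vital signs, flagged clinical labs and 12-lead ECG. TEAEs counted from first dose to 30 days after. Semen analysis and serum FSH, LH, testosterone and inhibin B were taken at baseline and one or two spermatogenic cycles post-dose. Follow-up to day 60 (±2).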

[4] = Safety and tolerability, Study 1003; format: in vivo, human
Procedure, shortened: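 Healthy women received placebo or test compound once daily for 10 days (20–160 mg, double-blind), including one 20 mg cohort of four Japanese women. Monitored AEs, physical and neurological exams, vital signs, flagged clinical labs, pregnancy and 12-lead ECG. TEAEs counted from first dose to 30 days after the last dose. Follow-up to day 70 (±2).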

[5] = 20 mg q.d. 10 days, Japanese (n = 3)
[6] = 20 mg q.d. 10 days, non‐Japanese (n = 6)
[7] = 60 mg q.d. 10 days, non‐Japanese (n = 6)
[8] = 160 mg q.d. 10 days, non‐Japanese (n = 3)
[9] = MRD, TAK‐418 all participants (n = 18)

## Cl.O=C(NC1CCOCC1)c1csc([C@@H]2C[C@H]2NCC2CC2)c1 [TAK‐418]
[1]
  inhibition of LSD1 activity: irreversibly inhibits the activity of human LSD1
[2]; 20–160 mg dose range, single dose (Tables 3 and 4)
  renal clearance: 5.81 to 8.68 L/h
[2]; after 20–160 mg dosing, single dose (Tables 3 and 4)
  recovered unchanged from urine: 13.3–19.5%
[2]; single oral dose 30 mg, fasted
  Aet, mean (CV%): 5.708 (13.0) mg
  CLR, mean (CV%): 8.683 (16.3) L h^−1
  fe,t, mean (CV%): 19.022 (13.0) %
[2]; single oral dose 40 mg
  Aet, mean (CV%): 5.333 (18.8) mg
  CLR, mean (CV%): 8.173 (38.1) L h^−1
  fe,t, mean (CV%): 13.335 (18.8) %
[2]; single oral dose 60 mg
  Aet, mean (CV%): 11.677 (35.2) mg
  CLR, mean (CV%): 7.242 (13.4) L h^−1
  fe,t, mean (CV%): 19.472 (35.2) %
[2]; within 24 hours
  recovered unchanged from urine: Approximately 20%
[3]; 23 male participants
  semen parameters or serum hormone levels: no clinically relevant changes
[3]; Study 1001
  laboratory test results, vital signs or electrocardiogram readings: No clinically significant changes
  nausea, most common TAK‐418‐related TEAE: reported in one participant administered TAK‐418 15 mg and another administered TAK‐418 40 mg
  serious AEs, suicidal ideation/behaviour, deaths: no serious AEs (SAEs), suicidal ideation/behaviour or deaths were reported
[3]; one at 15 mg (unrelated), one at 40 mg (study‐drug related)
  testicular pain: two men given TAK‐418 reported testicular pain
[3]; single dose 5–60 mg while fasting, 13 participants
  participants reporting TEAEs: 43%
[3]; single dose up to 60 mg
  severity of TEAEs: mild
[3]; single dose, n = 3
  upper respiratory tract infection (most common TEAE): 10%
[4]; [5]
  Participants with any TEAE: 1 (33.3) Number (%) of participants
  TEAE Arthropod bite: 0 Number (%) of participants
  TEAE Constipation: 0 Number (%) of participants
  TEAE Decreased appetite: 0 Number (%) of participants
  TEAE Diarrhoea: 0 Number (%) of participants
  TEAE Dizziness: 0 Number (%) of participants
  TEAE Dry mouth: 0 Number (%) of participants
  TEAE Headache: 0 Number (%) of participants
  TEAE Myalgia: 0 Number (%) of participants
  TEAE Nausea: 0 Number (%) of participants
  TEAE Somnolence: 0 Number (%) of participants
  TEAE Vomiting: 0 Number (%) of participants
[4]; [6]
  Participants with any TEAE: 5 (83.3) Number (%) of participants
  TEAE Arthropod bite: 1 (16.7) Number (%) of participants
  TEAE Constipation: 0 Number (%) of participants
  TEAE Decreased appetite: 2 (33.3) Number (%) of participants
  TEAE Diarrhoea: 0 Number (%) of participants
  TEAE Dizziness: 1 (16.7) Number (%) of participants
  TEAE Dry mouth: 0 Number (%) of participants
  TEAE Headache: 4 (66.7) Number (%) of participants
  TEAE Myalgia: 0 Number (%) of participants
  TEAE Nausea: 0 Number (%) of participants
  TEAE Somnolence: 2 (33.3) Number (%) of participants
  TEAE Vomiting: 0 Number (%) of participants
[4]; [7]
  Participants with any TEAE: 6 (100.0) Number (%) of participants
  TEAE Arthropod bite: 1 (16.7) Number (%) of participants
  TEAE Decreased appetite: 1 (16.7) Number (%) of participants
  TEAE Diarrhoea: 1 (16.7) Number (%) of participants
  TEAE Dizziness: 1 (16.7) Number (%) of participants
  TEAE Dry mouth: 1 (16.7) Number (%) of participants
  TEAE Headache: 5 (83.3) Number (%) of participants
  TEAE Myalgia: 2 (33.3) Number (%) of participants
  TEAE Nausea: 4 (66.7) Number (%) of participants
  TEAE Somnolence: 1 (16.7) Number (%) of participants
  TEAE Vomiting: 3 (50.0) Number (%) of participants
[4]; [8]
  Participants with any TEAE: 3 (100.0) Number (%) of participants
  TEAE Arthropod bite: 0 Number (%) of participants
  TEAE Constipation: 0 Number (%) of participants
  TEAE Decreased appetite: 0 Number (%) of participants
  TEAE Diarrhoea: 2 (66.7) Number (%) of participants
  TEAE Dizziness: 0 Number (%) of participants
  TEAE Dry mouth: 2 (66.7) Number (%) of participants
  TEAE Headache: 0 Number (%) of participants
  TEAE Myalgia: 0 Number (%) of participants
  TEAE Nausea: 0 Number (%) of participants
  TEAE Somnolence: 0 Number (%) of participants
  TEAE Vomiting: 0 Number (%) of participants
[4]; MRD cohorts
  laboratory test parameters: No notably abnormal laboratory test parameters
[4]; MRD cohorts (20, 60 or 160 mg q.d.), 15 participants
  participants experiencing TEAEs: 83%
[4]; MRD cohorts, five individuals
  treatment‐related headache: 28%
[4]; MRD cohorts, five participants
  participants with moderate TEAEs: 28%
[4]; MRD cohorts, n = 3
  decreased appetite: 17%
  diarrhoea: 17%
  dry mouth: 17%
  somnolence: 17%
  vomiting: 17%
[4]; MRD cohorts, n = 4
  nausea: 22%
[4]; MRD cohorts, n = 9
  headache: 50%
[4]; MRD cohorts, nine participants
  participants with mild TEAEs: 50%
[4]; MRD cohorts, one participant (headache, 60 mg)
  participants with severe TEAEs: 6%
[4]; MRD cohorts, three individuals
  treatment‐related dry mouth: 17%
[4]; MRD cohorts, twelve participants, all mild
  participants with treatment‐related TEAEs: 67%
[4]; [9]
  Participants with any TEAE: 15 (83.3) Number (%) of participants
  TEAE Arthropod bite: 2 (11.1) Number (%) of participants
  TEAE Constipation: 2 (11.1) Number (%) of participants
  TEAE Decreased appetite: 3 (16.7) Number (%) of participants
  TEAE Diarrhoea: 3 (16.7) Number (%) of participants
  TEAE Dizziness: 2 (11.1) Number (%) of participants
  TEAE Dry mouth: 3 (16.7) Number (%) of participants
  TEAE Headache: 9 (50.0) Number (%) of participants
  TEAE Myalgia: 2 (11.1) Number (%) of participants
  TEAE Nausea: 4 (22.2) Number (%) of participants
  TEAE Somnolence: 3 (16.7) Number (%) of participants
  TEAE Vomiting: 3 (16.7) Number (%) of participants
[4]; SRD 120/160 mg cohort
  treatment‐related TEAEs: Two participants had TEAEs considered to be related to treatment, which were mild in intensity
[4]; SRD 120/160 mg cohort, n = 2
  dizziness: 25%
  headache: 25%
[4]; SRD 120/160 mg cohort, one person
  participants with moderate TEAEs: 13%
[4]; SRD 120/160 mg cohort, three women
  participants with mild TEAEs: 38%
[4]; SRD cohort, 160 mg, Day 30, one participant (13%), more than three times the upper limit of normal
  gamma glutamyl transferase level reached: 315 U/L
[4]; Study 1003
  SAEs, suicidal ideation/behaviour, deaths: no SAEs, suicidal ideation/behaviour or deaths were reported
[4]; current study
  thrombocytopenia AEs: no thrombocytopenia AEs were observed
[4]; daily dosing up to 160 mg
  tolerability: well tolerated
[4]; with TAK‐418 20 mg
  Japanese participants experiencing TEAEs: 33.3%
  non‐Japanese participants experiencing TEAEs: 83%
